From ChEMBL document CHEMBL3576816, “5'-Silylated 3'-1,2,3-triazolyl Thymidine Analogues as Inhibitors of West Nile Virus and Dengue Virus” (J Med Chem, 2015)
Active and inactive are the calls of the source. The calls are words filed in the database; no cut-off is given here.

Tests used:
[1] = test system: Human immunodeficiency virus 1; experiment: Antiviral activity against HIV1; format: functional, organism-based
[2] = target: Human immunodeficiency virus type 1 reverse transcriptase (Human immunodeficiency virus 1) (UniProt Q72547); experiment: Inhibition of HIV1 reverse transcriptase
[3] = test system: unidentified influenza virus; experiment: Antiviral activity against Influenzae virus; format: functional, organism-based
Human betaherpesvirus 5 = experiment: Antiviral activity against Human cytomegalovirus; format: functional, organism-based
Hepatitis C virus = experiment: Antiviral activity against HCV; format: functional, organism-based; details: Hepacivirus hominis
West Nile virus = experiment: Antiviral activity against West Nile virus infected in BHK-WII RepRen1B cells assessed as inhibition of viral replication at 10 uM after 3 days by luciferase reporter gene assay relative to control; format: functional; details: for inhibition at 10 µM: 72 h
Method in brief: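 Compound (DMSO, 10 μM final) added next day in triplicate; lycorine 1 μM served as control inhibitor. Three days on, live-cell Renilla substrate (1:1000 in phenol-red-free DME, 10% FBS) replaced medium. Luminescence measured; triplicate means compared with DMSO-alone wells.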

[4] = Cytotoxicity against BHK cells infected with West Nile virus replicon assessed as cell viability at 10 uM after 3 days by CellTiter 96 aqueous one solution cell proliferation assay relative to control; format: cell-based, Mesocricetus auratus; details: hamster; for Activity: bhk, 72 h, 10 µM
Method in brief: (§1)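 WNV replicon BHK cells, about 3 × 10^3/well, plated without antibiotic selection; next day compound in DMSO (10 μM final for screening, or eight serial dilutions), 3 days at 37°C, 5% CO2. Tetrazolium reagent, absorbance 450 nm, triplicate means versus DMSO wells; CC50 = 50% reduction in proliferation; CC50s mean ± SD of two experiments, top dose 200 μM.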

Dengue virus = experiment: Antiviral activity against Dengue virus infected in BHK pD2-hRucPac-2ATG cells assessed as inhibition of viral replication at 10 uM after 3 days by luciferase reporter gene assay relative to control; format: functional; details: for inhibition at 10 µM: 72 h
Method in brief: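 Renilla luciferase-bearing DENV subgenomic replicon BHK cells, kept on 3 μg/mL puromycin, seeded at 1.5 × 10^3/well without selection. Next day, 10 μM final compound in DMSO added to triplicate wells; MPA 1 μM as control inhibitor. After 3 days, medium swapped for live-cell Renilla substrate (1:1000, phenol-red-free DME, 10% FBS). Luminescence read; triplicate mean compared with DMSO-only wells.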

[5] = Cytotoxicity against BHK cells infected with Dengue virus replicon assessed as cell viability at 10 uM after 3 days by CellTiter 96 aqueous one solution cell proliferation assay relative to control; format: cell-based, Mesocricetus auratus; details: hamster; for Activity: bhk, 72 h, 10 µM
Method in brief: as §1, with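 “DENV” for “WNV”, “1.5” for “about 3”, “Tetrazolium (MTS-type)” for “Tetrazolium”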

Row | SMILES | Activity [1] | inhibition [2] | Activity [3] | Activity (Human betaherpesvirus 5) | Activity (Hepatitis C virus) | inhibition at 10 µM (West Nile virus) | Activity [4] | inhibition at 10 µM (Dengue virus) | Activity [5] | inhibition (West Nile virus) | inhibition (Dengue virus) | viability at 72 h, 10 µM ([4]; BHK cells infected with West Nile virus replicon, read-out: Activity) | viability at 72 h, 10 µM ([5]; BHK cells infected with Dengue virus replicon, read-out: Activity)
1 | Cc1cn([C@H]2C[C@H](n3nncc3-c3cccc4ccccc34)[C@@H](CO[Si](C)(C)C(C)(C)C)O2)c(=O)[nH]c1=O | inactive | inactive | inactive | inactive | inactive | 100% | 8% | 99% | 60% | – | – | – | –
2 | Cc1cn([C@H]2C[C@H](n3nncc3-c3cc4ccccc4c4ccccc34)[C@@H](CO)O2)c(=O)[nH]c1=O | – | – | – | – | – | 0% | 100% | 0% | 95% | – | – | – | –
3 | COC[C@H]1O[C@@H](n2cc(C)c(=O)n(C)c2=O)C[C@@H]1n1nncc1-c1ccc2cc(OC)ccc2c1 | – | – | – | – | – | 0% | 100% | 0% | 100% | – | – | – | –
4 | COc1ccc2cc(C(=O)N[C@H]3C[C@H](n4cc(C)c(=O)[nH]c4=O)O[C@@H]3CO[Si](C)(C)C(C)(C)C)ccc2c1 | inactive | inactive | inactive | inactive | inactive | 95% | 50% | 92% | 8% | – | – | – | –
5 | CCOCOC[C@H]1O[C@@H](n2cc(C)c(=O)[nH]c2=O)C[C@@H]1n1nncc1-c1ccc2cc(OC)ccc2c1 | – | – | – | – | – | 0% | 89% | 13% | 95% | – | – | – | –
6 | Cc1cn([C@H]2C[C@H](NC(=O)c3ccc(N4CCOCC4)cc3)[C@@H](CO[Si](C)(C)C(C)(C)C)O2)c(=O)[nH]c1=O | inactive | inactive | inactive | inactive | inactive | – | – | – | – | Active | Active | – | –
7 | Cc1cn([C@H]2C[C@H](NC(=O)Nc3ccccc3)[C@@H](CO[Si](C)(C)C(C)(C)C)O2)c(=O)[nH]c1=O | inactive | inactive | inactive | inactive | inactive | – | – | – | – | Active | Active | – | –
8 | Cc1ccc(S(=O)(=O)NC(=O)N[C@H]2C[C@H](n3cc(C)c(=O)[nH]c3=O)O[C@@H]2CO[Si](C)(C)C(C)(C)C)cc1 | inactive | inactive | inactive | inactive | inactive | – | – | – | – | Active | Active | – | –
9 | COc1ccc2cc(C(=O)N[C@H]3C[C@H](n4cc(C)c(=O)[nH]c4=O)O[C@@H]3CO)ccc2c1 | – | – | – | – | – | 0% | 100% | 0% | 100% | – | – | – | –
10 | Cc1cn([C@H]2C[C@H](n3cc(-c4ccc5[nH]ccc5c4)nn3)[C@@H](CO)O2)c(=O)[nH]c1=O | – | – | – | – | – | 0% | 100% | 8.2% | 100% | – | – | – | –
11 | Cc1cn([C@H]2C[C@H](n3cc(-c4ccc(-c5ccccc5)cc4)nn3)[C@@H](CO)O2)c(=O)[nH]c1=O | – | – | – | – | – | 14% | 100% | 10% | 100% | – | – | – | –
12 | Cc1cn([C@H]2C[C@H](n3nncc3C3CCCCC3)[C@@H](CO)O2)c(=O)[nH]c1=O | – | – | – | – | – | 0% | 100% | 10% | 100% | – | – | – | –
13 | COc1ccc2cc(-c3cnnn3[C@H]3C[C@H](n4cc(C)c(=O)[nH]c4=O)O[C@@H]3COC3CCCCO3)ccc2c1 (some centres not stated) | – | – | – | – | – | 1% | 75% | 21% | 92% | – | – | – | –
14 | Cc1cn([C@H]2C[C@H](N3C(=O)CSC3c3ccc4[nH]ccc4c3)[C@@H](CO)O2)c(=O)[nH]c1=O (mixture of isomers) | – | – | – | – | – | 9.7% | 100% | 13% | 95% | – | – | – | –
15 | Cc1cn([C@H]2C[C@H](NC(=O)C(c3ccccc3)(c3ccccc3)c3ccccc3)[C@@H](CO)O2)c(=O)[nH]c1=O | – | – | – | – | – | 0% | 95% | 16% | 94% | – | – | – | –
16 | COc1ccc2cc(-c3cnnn3[C@H]3C[C@H](n4cc(C)c(=O)[nH]c4=O)O[C@@H]3COC(C)=O)ccc2c1 | – | – | – | – | – | 5.3% | 100% | 0% | 97% | – | – | – | –

Row | SMILES | Activity [1] | inhibition [2] | Activity [3] | Activity (Human betaherpesvirus 5) | Activity (Hepatitis C virus) | inhibition at 10 µM (West Nile virus) | Activity [4] | inhibition at 10 µM (Dengue virus) | Activity [5] | inhibition (West Nile virus) | inhibition (Dengue virus) | viability at 72 h, 10 µM ([4]; BHK cells infected with West Nile virus replicon, read-out: Activity) | viability at 72 h, 10 µM ([5]; BHK cells infected with Dengue virus replicon, read-out: Activity)
17 | Cc1cn([C@H]2C[C@H](n3nncc3-c3ccc(-c4ccccc4)cc3)[C@@H](CO)O2)c(=O)[nH]c1=O | – | – | – | – | – | 23% | 100% | 2.3% | 92% | – | – | – | –
18 | Cc1cn([C@H]2C[C@H](N=[N+]=[N-])[C@@H](CO)O2)c(=O)[nH]c1=O [ZIDOVUDINE] | – | – | – | – | – | 0% | – | 0% | – | – | – | 83% | 89%
19 | Cc1cn([C@H]2C[C@H](n3nncc3-c3ccc(Oc4ccccc4)cc3)[C@@H](CO)O2)c(=O)[nH]c1=O | – | – | – | – | – | 9% | 99% | 0% | 100% | – | – | – | –
20 | Cc1cn([C@H]2C[C@H](N3C(=O)CSC3c3c4ccccc4cc4ccccc34)[C@@H](CO)O2)c(=O)[nH]c1=O (mixture of isomers) | – | – | – | – | – | 12% | 100% | 0% | 96% | – | – | – | –
21 | COc1ccc2cc(-c3cnnn3[C@H]3C[C@H](n4cc(C)c(=O)[nH]c4=O)O[C@@H]3CO)ccc2c1 | – | – | – | – | – | 7.4% | 100% | 0% | 100% | – | – | – | –
22 | Cc1cn([C@H]2C[C@H](N3C(=O)CSC3c3ccccc3)[C@@H](CO)O2)c(=O)[nH]c1=O (mixture of isomers) | – | – | – | – | – | 0% | 99% | 0% | 100% | – | – | – | –
23 | Cc1cn([C@H]2C[C@H](NC(=O)c3c4ccccc4cc4ccccc34)[C@@H](CO)O2)c(=O)[nH]c1=O | – | – | – | – | – | 0% | 92% | 0% | 95% | – | – | – | –
24 | Cc1cn([C@H]2C[C@H](NC(=O)c3cccc4ccccc34)[C@@H](CO)O2)c(=O)[nH]c1=O | – | – | – | – | – | 0% | 87% | 15% | 98% | – | – | – | –
25 | Cc1cn([C@H]2C[C@H](N=[N+]=[N-])[C@@H](CO[Si](C)(C)C(C)(C)C)O2)c(=O)[nH]c1=O | – | – | – | – | – | 17% | 96% | 3.6% | 87% | – | – | – | –
26 | Cc1cn([C@H]2C[C@H](n3nncc3COc3ccccc3)[C@@H](CO)O2)c(=O)[nH]c1=O | – | – | – | – | – | 0% | 96% | 0% | 100% | – | – | – | –
27 | Cc1cn([C@H]2C[C@H](n3nncc3-c3ccccc3)[C@@H](CO)O2)c(=O)[nH]c1=O | – | – | – | – | – | 4% | 99% | 0% | 100% | – | – | – | –
28 | Cc1cn([C@H]2C[C@H](n3nncc3C3CC3)[C@@H](CO)O2)c(=O)[nH]c1=O | – | – | – | – | – | 0% | 97% | 4.7% | 100% | – | – | – | –
29 | Cc1cn([C@H]2C[C@H](n3nncc3-c3cccc4ccccc34)[C@@H](CO)O2)c(=O)[nH]c1=O | – | – | – | – | – | 3.3% | 100% | 0% | 90% | – | – | – | –
30 | COc1ccc(C(OC[C@H]2O[C@@H](n3cc(C)c(=O)[nH]c3=O)C[C@@H]2n2nncc2-c2ccc3cc(OC)ccc3c2)(c2ccccc2)c2ccc(OC)cc2)cc1 | – | – | – | – | – | 23% | 93% | 46% | 93% | – | – | – | –
31 | Cc1cn([C@H]2C[C@H](NC(=O)c3c[nH]c4ccccc34)[C@@H](CO)O2)c(=O)[nH]c1=O | – | – | – | – | – | 0% | 97% | 4.3% | 96% | – | – | – | –
32 | Cc1cn([C@H]2C[C@H](NC(=O)c3ccc4ccccc4c3)[C@@H](CO)O2)c(=O)[nH]c1=O | – | – | – | – | – | 0% | 92% | 45% | 97% | – | – | – | –
